# Screening results deposited in PubChem by PCMD.
# Yeast tox: Compounds toxic to wild-type S. cerevisiae growth; A595 turbidity, 16 h; growth inhibition, % at 25 µM (by protocol); hit rate 0.3% among 30,000;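 active = mutant and wild-type yeast strains alike exhibit over 30% growth inhibition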
#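 System: S. cerevisiae wild-type or eIF2Bepsilon-R284H mutant strain; times: 16 h growth with compound, 30 °C; signal: absorbance at 595 nm (turbidity); measure: growth inhibition (%) versus cell controls and blanks; compound: 25 µM single dose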
# Yeast eIF2B: eIF2B (yeast) activity modulation; S. cerevisiae eIF2B-epsilon R284H, GCN4-lacZ luminescence; hit rate 0.91% among 27,000; AID 688; inhibition, % at 25 µM (by protocol);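 active = mutant luminescence inhibited past about 50% while wild type luminescence and mutant growth stay under set limits, limit read from the data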
#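 Assay system: yeast eIF2B-epsilon R284H mutant carrying GCN4–beta-galactosidase fusion / Buffer or medium: YPD / Incubation: 16 h growth with compound at 30 °C, 90 min Beta-Glo step / Detection: Beta-Glo luminescence after Z-buffer lysis, growth by 595 nm absorbance / Read-out: % inhibition of reporter signal and growth versus controls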
# Hits are given with their value; - = inactive; . = not tested or not shown. An excerpt weighted towards active compounds, which were near 1% of everything screened.
SMILES,Yeast tox,Yeast eIF2B
O=C1C(=O)c2ccc(-c3ccccc3)cc2-c2ccccc21,-,-
COC(=O)c1ccc(NS(=O)(=O)N(C)C)cc1,-,60
Cc1ccc(O)c(-c2cc(-c3ccccc3F)[nH]n2)c1,-,.
Cc1ccc(NS(=O)(=O)N(C)C)cc1,-,-
COc1ccc2c(c1)CCc1c(C(=O)N3CCCc4ccccc43)noc1-2,-,-
COc1ccc2c(c1)CCc1c(C(=O)N3CC4(C)CC3CC(C)(C)C4)noc1-2 (stereo not given),-,70.7
O=C(NC1CCCC1)c1noc2c1CCCCC2,-,-
CCSc1nc2cc(OC)c(OC)cc2c(=O)n1CC,-,.
Cc1ccc(-c2noc(CSc3ccccc3)n2)cc1,-,-
COC(=O)Cn1c2ccc(OC)cc2c2nc3ccccc3nc21,-,53.1
O=C(Nc1cc(Cl)ccc1O)C1CCCO1 (stereo not given),.,-
Nc1ccc2c(c1)C(=O)C(=O)c1ccccc1-2,38,.
Cc1cc(C)c(NC(=O)CSc2nnc(Cc3cccn3C)n2-c2ccc(F)cc2)c(C)c1,-,60
Oc1ccc(Br)cc1-c1cc(-c2ccc(Cl)cc2)n[nH]1,-,.
COc1ccc(C(=O)OC(COc2ccccc2)Cn2ccnc2)cc1 (stereo not given),68,-
COc1ccc(S(=O)(=O)Nc2ccc(C)cc2)cc1OC,-,-
